# Measurements pooled from the literature.
# Protocols differ between the studies behind these lines.
# Target: G protein-coupled receptor kinase 6 (GRK6, Homo sapiens, UniProt P43250)
Structure (SMILES),observed,action,method,tested at,measurement,result
COc1cc2ncnc(Nc3ccc(Oc4ccccc4)cc3C)c2cc1OC,enzyme activity,inhibitor,,1 µM,inhibition,0%
CCN(CC)CCNC(=O)c1c(C)[nH]c(/C=C2\C(=O)Nc3ccc(F)cc32)c1C,enzyme activity,inhibitor,,0.3 µM,inhibition,31%
CC(C)(C)c1nc(-c2cccc(NS(=O)(=O)c3c(F)cccc3F)c2F)c(-c2ccnc(N)n2)s1,enzyme activity,inhibitor,radiometric,1 µM,remaining activity,79%
COc1cc(Cl)c(C(=O)N[C@@H](CN[C@H]2CC[C@@H](N)CC2)Cc2ccc(C#N)cc2)cc1-c1ccc(CN[C@H](C)c2ccc(C)cc2)o1,enzyme activity,inhibitor,,1 µM,remaining activity,100%
CNC(=O)c1cc(Oc2ccc(NC(=O)Nc3ccc(Cl)c(C(F)(F)F)c3)cc2)ccn1,enzyme activity,inhibitor,,10 µM,inhibition,1%
Cc1ccc(NC(=O)c2ccc(C)c(C(F)(F)F)c2)cc1C#Cc1nn(C2CCC(O)CC2)c2ncnc(N)c12 (stereo not shown),cell-free assay,,,10 µM,remaining signal,100%
Cc1ccc(Nc2nccc(N(C)c3ccc4c(C)n(C)nc4c3)n2)cc1S(N)(=O)=O,enzyme activity,inhibitor,,0.3 µM,inhibition,11%
CC(C)(O)[C@H]1CC[C@H](Nc2ccc3ncc(-c4cccc(C(F)(F)F)c4)n3n2)CC1,enzyme activity,inhibitor,,1 µM,remaining activity,90.6%
CN1CC(Oc2cnc(C#N)cc2-c2ccn3nc(NC(=O)C4CC4)cc3c2)C1,enzyme activity,inhibitor,,1 µM,inhibition,9%
Cc1sc(C(=O)NC2COC2)cc1-n1cc(NC(=O)Nc2c(F)cccc2Cl)cn1,enzyme activity,inhibitor,,10 µM,remaining activity,91.5%
O=C1NC(=O)c2cc(Nc3ccc(F)cc3)c(Nc3ccc(F)cc3)cc21,cell-free assay,,,0.5 µM,remaining signal,98.7%
Cc1ccc(C(=O)NCc2ccsc2)cc1C#Cc1cn(C(C)C)c2ncnc(N)c12,enzyme activity,inhibitor,,1 µM,activity vs control,109%
CCN(CC)c1ccc(C2=NNC(=O)CC2C)cc1[N+](=O)[O-] (stereo not shown),enzyme activity,inhibitor,,10 µM,remaining activity,105%
